Measurements as given in ChEMBL document CHEMBL5705905, “Pharmacological targeting of kinases MST1 and MST2 augments tissue repair and regeneration” (Sci Transl Med, 2016).

Tests used:
[1] = target: Calcium/calmodulin-dependent protein kinase type II subunit gamma (Homo sapiens) (UniProt Q13555); test: Inhibition of CAMK2G (unknown origin) assessed as remaining activity at 1 uM by Kinome scan method relative to control
Summary of the method: (§1)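 Active-site-dependent competition-binding profiling (KINOMEscan) at 1 μM against a 468-kinase panel; compound supplied from a 10 mM DMSO stock. Read-out is ctrl% = (test signal − positive control signal)/(negative control signal − positive control signal) × 100. DMSO is the negative control (100%) and a control compound the positive control (0%). Lower ctrl% means tighter binding.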

[2] = target: Tyrosine-protein kinase Mer (Homo sapiens) (UniProt Q12866); test: Inhibition of MERTK (unknown origin) assessed as remaining activity at 1 uM by Kinome scan method relative to control
[3] = target: T1, Serine/threonine-protein kinase 24 (Homo sapiens, UniProt Q9Y6E0); test: Inhibition of MST3 (unknown origin) assessed as remaining activity at 1 uM by Kinome scan method relative to control
[4] = target: Serine/threonine-protein kinase SIK1 (Homo sapiens) (UniProt P57059); test: Inhibition of SIK (unknown origin) assessed as remaining activity at 1 uM by Kinome scan method relative to control
[5] = target: T2, Serine/threonine-protein kinase 3 (Homo sapiens, UniProt Q13188); test: Inhibition of recombinant His-tagged full-length MST2 (unknown origin) expressing in Escherichia coli assessed as MOB1a phosphorylation level incubated for 30 min in the presence of 30 uM ATP by immunoblot analysis
T2 sequence (Q13188 whole entry): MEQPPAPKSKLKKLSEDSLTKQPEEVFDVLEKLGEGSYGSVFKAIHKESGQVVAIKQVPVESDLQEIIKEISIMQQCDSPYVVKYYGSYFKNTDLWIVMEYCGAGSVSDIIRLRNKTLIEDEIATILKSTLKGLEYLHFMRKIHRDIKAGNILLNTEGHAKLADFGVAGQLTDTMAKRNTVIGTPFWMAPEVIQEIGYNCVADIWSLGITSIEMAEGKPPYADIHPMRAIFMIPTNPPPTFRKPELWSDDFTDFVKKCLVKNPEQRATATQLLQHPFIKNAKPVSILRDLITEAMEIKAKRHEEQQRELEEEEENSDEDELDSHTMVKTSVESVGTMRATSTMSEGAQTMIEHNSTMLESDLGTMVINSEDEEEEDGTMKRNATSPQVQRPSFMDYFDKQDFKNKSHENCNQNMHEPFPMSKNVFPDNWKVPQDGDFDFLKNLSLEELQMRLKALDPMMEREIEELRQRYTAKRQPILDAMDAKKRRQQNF

[6] = target: Mitogen-activated protein kinase kinase kinase 2 (Homo sapiens) (UniProt Q9Y2U5); test: Inhibition of MAP3K2 (unknown origin) assessed as remaining activity at 1 uM by Kinome scan method relative to control
[7] = target: Activin receptor type-1B (Homo sapiens) (UniProt P36896); test: Inhibition of ACVR1B (unknown origin) assessed as remaining activity at 1 uM by Kinome scan method relative to control
Summary of the method: (§2)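 Active-site-dependent competition-binding (KINOMEscan) panel of 468 kinases, test compound at 1 μM (from a 10 mM DMSO stock). Read-out is ctrl% = (test signal − positive control signal)/(negative control signal − positive control signal) × 100. DMSO is the negative control (100%) and a control compound is the positive control (0%). Lower ctrl% means tighter binding.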

[8] = target: Serine/threonine-protein kinase Chk1 (Homo sapiens) (UniProt O14757); test: Inhibition of CHEK1 (unknown origin) assessed as remaining activity at 1 uM by Kinome scan method relative to control; summary of the method: as §1
Sequence of Serine/threonine-protein kinase Chk1 (Homo sapiens) (O14757 whole entry): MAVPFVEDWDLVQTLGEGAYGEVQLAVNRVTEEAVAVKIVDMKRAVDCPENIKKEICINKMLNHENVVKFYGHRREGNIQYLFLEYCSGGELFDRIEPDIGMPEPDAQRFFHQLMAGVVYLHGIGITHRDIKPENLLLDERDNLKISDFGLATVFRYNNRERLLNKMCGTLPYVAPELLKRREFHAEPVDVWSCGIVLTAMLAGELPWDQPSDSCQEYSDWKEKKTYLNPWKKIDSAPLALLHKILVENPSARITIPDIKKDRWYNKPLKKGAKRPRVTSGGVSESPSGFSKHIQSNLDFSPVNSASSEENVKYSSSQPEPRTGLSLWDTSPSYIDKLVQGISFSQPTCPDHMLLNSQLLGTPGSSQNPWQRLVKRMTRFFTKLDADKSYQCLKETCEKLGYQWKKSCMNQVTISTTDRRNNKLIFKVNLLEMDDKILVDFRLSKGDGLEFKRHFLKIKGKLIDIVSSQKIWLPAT

[9] = target: Tyrosine-protein kinase JAK1 (Homo sapiens, UniProt P23458); test: Inhibition of JAK1 JH2domain-pseudokinase (unknown origin) in presence of ATP by enzymatic assay
Sequence of Tyrosine-protein kinase JAK1 (P23458 whole entry): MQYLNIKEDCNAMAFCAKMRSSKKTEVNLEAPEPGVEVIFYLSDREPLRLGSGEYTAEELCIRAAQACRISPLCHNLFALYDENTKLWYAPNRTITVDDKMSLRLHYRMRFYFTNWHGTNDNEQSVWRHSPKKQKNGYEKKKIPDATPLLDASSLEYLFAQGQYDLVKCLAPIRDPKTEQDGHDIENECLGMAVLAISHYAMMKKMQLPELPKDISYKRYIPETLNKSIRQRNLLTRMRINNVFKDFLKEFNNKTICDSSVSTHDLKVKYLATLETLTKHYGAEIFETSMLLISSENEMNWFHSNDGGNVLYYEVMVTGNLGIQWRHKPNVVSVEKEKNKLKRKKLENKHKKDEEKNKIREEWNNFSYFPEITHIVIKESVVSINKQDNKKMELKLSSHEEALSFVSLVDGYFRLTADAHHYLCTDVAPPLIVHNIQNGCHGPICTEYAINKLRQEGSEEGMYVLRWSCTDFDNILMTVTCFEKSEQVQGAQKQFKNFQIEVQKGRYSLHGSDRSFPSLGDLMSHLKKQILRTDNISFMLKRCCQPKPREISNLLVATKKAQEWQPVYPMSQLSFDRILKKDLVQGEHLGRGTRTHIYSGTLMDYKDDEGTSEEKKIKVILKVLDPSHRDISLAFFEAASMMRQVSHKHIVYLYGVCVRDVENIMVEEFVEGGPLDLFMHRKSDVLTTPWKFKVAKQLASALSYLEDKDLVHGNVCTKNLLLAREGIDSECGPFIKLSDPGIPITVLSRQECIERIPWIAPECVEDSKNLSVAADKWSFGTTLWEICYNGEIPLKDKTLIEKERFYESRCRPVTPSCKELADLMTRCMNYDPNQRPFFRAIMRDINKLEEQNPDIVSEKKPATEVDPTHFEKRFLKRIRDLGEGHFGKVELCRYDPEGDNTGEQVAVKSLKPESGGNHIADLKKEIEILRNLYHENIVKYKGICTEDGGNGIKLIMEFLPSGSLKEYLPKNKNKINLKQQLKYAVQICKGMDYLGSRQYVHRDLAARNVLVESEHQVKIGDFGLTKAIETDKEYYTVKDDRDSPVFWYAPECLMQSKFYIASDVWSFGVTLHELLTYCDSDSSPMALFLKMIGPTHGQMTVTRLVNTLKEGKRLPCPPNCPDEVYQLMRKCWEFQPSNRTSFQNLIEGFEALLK

[10] = target: T3, Serine/threonine-protein kinase 4 (Homo sapiens, UniProt Q13043); test: Inhibition of recombinant His-tagged full-length MST1 (unknown origin) expressing in Escherichia coli assessed as MOB1a phosphorylation level incubated for 30 min in the presence of 300 uM ATP by immunoblot analysis
T3 sequence (Q13043 whole entry): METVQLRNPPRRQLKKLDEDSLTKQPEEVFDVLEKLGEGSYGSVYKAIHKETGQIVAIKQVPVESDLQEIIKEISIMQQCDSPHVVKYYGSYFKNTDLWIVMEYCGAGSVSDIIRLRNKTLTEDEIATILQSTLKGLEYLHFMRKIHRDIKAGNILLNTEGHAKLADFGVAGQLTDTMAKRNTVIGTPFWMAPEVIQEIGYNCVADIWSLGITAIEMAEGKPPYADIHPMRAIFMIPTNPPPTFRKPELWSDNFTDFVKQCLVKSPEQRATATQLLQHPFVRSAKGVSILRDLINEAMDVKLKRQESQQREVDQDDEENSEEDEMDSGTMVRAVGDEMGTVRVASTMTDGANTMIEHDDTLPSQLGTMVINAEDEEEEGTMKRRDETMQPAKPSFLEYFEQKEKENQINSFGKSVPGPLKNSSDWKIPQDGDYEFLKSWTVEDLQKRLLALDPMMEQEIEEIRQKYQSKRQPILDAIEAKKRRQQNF

Homo sapiens = species on record: Homo sapiens; test: Inhibition of ALK C1156V mutant (unknown origin) assessed as remaining activity at 1 uM by Kinome scan method relative to control
Summary of the method: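 KINOMEscan active-site-dependent competition-binding panel of 468 kinases, compound at 1 μM from a DMSO stock. Result reported as ctrl% = (test signal − positive control signal)/(negative control signal − positive control signal) × 100. The negative control is DMSO (100%) and the positive control is a control compound (0%). Lower ctrl% means tighter binding.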

[11] = target: T1, Serine/threonine-protein kinase 24; test: Inhibition of MST3 (unknown origin) in presence of ATP by enzymatic assay
[12] = target: TGF-beta receptor type-1 (Homo sapiens) (UniProt P36897); test: Inhibition of TGFBR1 (unknown origin) assessed as remaining activity at 1 uM by Kinome scan method relative to control
Sequence of TGF-beta receptor type-1 (Homo sapiens) (P36897 whole entry): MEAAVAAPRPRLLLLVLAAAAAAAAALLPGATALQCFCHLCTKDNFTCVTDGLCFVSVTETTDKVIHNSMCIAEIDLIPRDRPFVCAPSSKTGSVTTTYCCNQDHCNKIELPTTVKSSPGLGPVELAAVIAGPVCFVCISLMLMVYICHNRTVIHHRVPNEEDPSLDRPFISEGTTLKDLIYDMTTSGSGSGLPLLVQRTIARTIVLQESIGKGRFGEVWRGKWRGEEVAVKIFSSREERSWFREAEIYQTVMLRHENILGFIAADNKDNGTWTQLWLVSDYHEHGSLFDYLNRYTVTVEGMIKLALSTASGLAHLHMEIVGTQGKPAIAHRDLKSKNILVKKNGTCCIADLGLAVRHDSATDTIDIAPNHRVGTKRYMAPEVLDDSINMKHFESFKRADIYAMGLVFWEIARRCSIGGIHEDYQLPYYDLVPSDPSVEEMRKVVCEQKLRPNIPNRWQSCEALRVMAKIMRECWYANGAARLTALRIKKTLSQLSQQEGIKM

[13] = target: STE20-like serine/threonine-protein kinase (Homo sapiens) (UniProt Q9H2G2); test: Inhibition of SLK (unknown origin) assessed as remaining activity at 1 uM by Kinome scan method relative to control
Sequence of STE20-like serine/threonine-protein kinase (Homo sapiens) (Q9H2G2 whole entry, looked up): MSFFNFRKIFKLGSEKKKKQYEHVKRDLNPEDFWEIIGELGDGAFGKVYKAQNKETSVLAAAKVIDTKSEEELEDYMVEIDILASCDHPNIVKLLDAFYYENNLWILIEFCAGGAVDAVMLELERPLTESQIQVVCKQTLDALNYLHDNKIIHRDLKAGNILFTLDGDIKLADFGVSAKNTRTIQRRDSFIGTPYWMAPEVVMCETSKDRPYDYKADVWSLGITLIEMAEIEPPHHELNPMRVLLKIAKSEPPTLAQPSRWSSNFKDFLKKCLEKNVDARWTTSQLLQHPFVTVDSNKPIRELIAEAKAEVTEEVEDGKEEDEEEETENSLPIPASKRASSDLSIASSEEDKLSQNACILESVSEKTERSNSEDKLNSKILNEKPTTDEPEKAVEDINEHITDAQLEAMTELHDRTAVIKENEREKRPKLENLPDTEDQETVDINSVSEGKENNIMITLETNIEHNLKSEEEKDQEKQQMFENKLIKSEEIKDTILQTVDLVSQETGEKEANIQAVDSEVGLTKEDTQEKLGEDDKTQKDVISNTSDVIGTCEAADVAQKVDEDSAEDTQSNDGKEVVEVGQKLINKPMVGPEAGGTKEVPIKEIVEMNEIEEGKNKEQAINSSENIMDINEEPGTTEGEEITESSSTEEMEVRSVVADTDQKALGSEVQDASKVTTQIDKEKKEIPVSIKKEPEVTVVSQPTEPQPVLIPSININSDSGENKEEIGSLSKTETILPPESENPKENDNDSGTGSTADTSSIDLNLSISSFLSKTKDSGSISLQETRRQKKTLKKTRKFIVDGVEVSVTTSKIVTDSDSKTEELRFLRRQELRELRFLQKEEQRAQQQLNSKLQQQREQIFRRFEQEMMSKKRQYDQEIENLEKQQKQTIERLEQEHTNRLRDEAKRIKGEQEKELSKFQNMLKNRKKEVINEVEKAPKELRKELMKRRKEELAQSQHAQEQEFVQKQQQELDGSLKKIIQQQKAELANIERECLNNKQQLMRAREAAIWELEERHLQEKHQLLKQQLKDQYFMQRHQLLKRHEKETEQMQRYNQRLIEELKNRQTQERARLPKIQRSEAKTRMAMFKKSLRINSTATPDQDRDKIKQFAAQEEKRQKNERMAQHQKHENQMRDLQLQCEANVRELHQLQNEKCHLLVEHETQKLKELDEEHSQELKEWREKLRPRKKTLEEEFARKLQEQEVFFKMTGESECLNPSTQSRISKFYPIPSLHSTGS

[14] = target: Myosin light chain kinase 2, skeletal/cardiac muscle (Homo sapiens) (UniProt Q9H1R3); test: Inhibition of MYLK2 (unknown origin) assessed as remaining activity at 1 uM by Kinome scan method relative to control
[15] = target: Bone morphogenetic protein receptor type-2 (Homo sapiens) (UniProt Q13873); test: Inhibition of BMPR2 (unknown origin) assessed as remaining activity at 1 uM by Kinome scan method relative to control; summary of the method: as §2
[16] = target: Ephrin type-A receptor 3 (Homo sapiens) (UniProt P29320); test: Inhibition of EPHA3 (unknown origin) assessed as remaining activity at 1 uM by Kinome scan method relative to control
Sequence of Ephrin type-A receptor 3 (Homo sapiens) (P29320 whole entry): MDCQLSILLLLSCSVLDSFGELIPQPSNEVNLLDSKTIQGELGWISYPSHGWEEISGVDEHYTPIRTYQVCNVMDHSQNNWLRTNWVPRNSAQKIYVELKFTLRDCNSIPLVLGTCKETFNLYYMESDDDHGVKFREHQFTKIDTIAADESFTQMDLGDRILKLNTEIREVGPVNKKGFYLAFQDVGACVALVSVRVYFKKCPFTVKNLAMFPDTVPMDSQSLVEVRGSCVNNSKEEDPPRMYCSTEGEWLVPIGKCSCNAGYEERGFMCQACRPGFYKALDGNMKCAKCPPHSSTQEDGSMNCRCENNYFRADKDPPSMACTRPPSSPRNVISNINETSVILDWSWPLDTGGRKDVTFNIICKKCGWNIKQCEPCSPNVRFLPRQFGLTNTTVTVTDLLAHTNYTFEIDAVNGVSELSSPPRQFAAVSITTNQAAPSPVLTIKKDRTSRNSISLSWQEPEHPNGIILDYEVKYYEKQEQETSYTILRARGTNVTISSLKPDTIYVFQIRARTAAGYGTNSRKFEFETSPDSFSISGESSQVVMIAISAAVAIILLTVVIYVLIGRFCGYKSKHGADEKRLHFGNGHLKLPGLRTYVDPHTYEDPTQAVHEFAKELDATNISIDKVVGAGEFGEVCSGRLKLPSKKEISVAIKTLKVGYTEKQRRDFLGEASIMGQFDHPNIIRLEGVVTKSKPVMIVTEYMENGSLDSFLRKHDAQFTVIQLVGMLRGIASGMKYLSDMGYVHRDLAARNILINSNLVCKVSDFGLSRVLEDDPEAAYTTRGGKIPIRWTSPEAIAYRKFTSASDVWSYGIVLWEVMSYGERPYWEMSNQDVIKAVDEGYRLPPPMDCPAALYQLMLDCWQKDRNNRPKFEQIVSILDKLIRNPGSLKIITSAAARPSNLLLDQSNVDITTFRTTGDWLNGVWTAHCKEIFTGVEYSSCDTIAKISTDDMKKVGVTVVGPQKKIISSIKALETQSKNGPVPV

[17] = target: Mitogen-activated protein kinase 14 (Homo sapiens) (UniProt Q16539); test: Inhibition of P38alpha (unknown origin) assessed as remaining activity at 1 uM by Kinome scan method relative to control

Sequence of Calcium/calmodulin-dependent protein kinase type II subunit gamma (Homo sapiens) (Q13555 whole entry): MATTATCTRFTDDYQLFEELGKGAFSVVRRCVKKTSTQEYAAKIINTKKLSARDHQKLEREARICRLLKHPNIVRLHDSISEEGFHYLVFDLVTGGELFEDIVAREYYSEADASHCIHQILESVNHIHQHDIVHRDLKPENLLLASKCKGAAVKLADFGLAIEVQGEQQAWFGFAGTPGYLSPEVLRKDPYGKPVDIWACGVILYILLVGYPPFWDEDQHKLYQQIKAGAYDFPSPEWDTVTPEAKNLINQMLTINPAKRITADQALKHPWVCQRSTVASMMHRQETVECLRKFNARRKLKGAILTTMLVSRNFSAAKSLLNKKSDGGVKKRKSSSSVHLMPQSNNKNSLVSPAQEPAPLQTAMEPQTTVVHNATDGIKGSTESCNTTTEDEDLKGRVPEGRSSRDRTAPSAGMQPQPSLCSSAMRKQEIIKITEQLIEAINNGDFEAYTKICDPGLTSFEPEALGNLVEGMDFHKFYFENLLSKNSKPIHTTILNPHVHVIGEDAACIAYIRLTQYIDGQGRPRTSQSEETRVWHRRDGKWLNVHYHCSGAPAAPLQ

With CN1C(=O)c2sccc2N(C)c2nc(Nc3ccc(S(N)(=O)=O)cc3)ncc21 the Activity [1] was 100%, the Activity [2] was 100% and the Activity [3] was 0.9%. It also gave an Activity [4] of 100%, an IC50 [5] of 177 nM and an Activity [6] of 2.6%. The Activity [7] was 76%, the Activity [8] was 73% and the IC50 [9] was 38.7 nM. For the same molecule, the IC50 [10] was 4040 nM, the Activity (Homo sapiens) was 95% and the IC50 [11] was 44.8 nM. It also gave an Activity [12] of 92%, an Activity [13] of 100% and an Activity [14] of 92%. The Activity [15] was 100%, the Activity [16] was 91% and the Activity [17] was 88%.
